pIC50, pKi: −log10 of the molar value.

Here are results for ten molecules from ChEMBL document CHEMBL4732024, “Second-generation tricyclic pyrimido-pyrrolo-oxazine mTOR inhibitor with predicted blood-brain barrier permeability” (RSC Med Chem, 2021).

In data set [1] the target is T1, MDR1 (P-gp, ABCB1) (Homo sapiens, UniProt P08183). The data set can be described thus: Substrate activity at human MDR1 expressed in MDCK cells assessed as apparent permeability at 1 uM by UPLS-MS/MS analysis. Type of data set: ADME, cell-based. The procedure, abridged: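 TransWell assay in CRISPR-Cas9 MDCK cells expressing human MDR1 with endogenous canine MDR1 knocked out (MDCK-hMDR1^cMDR1-ko), grown on filters; apparent permeability measured apical to basolateral.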

Data set [2] deals with T1, MDR1 (P-gp, ABCB1). In words: Substrate activity at human MDR1 expressed in MDCK cells assessed as efflux ratio of apparent permeability across basolateral to apical side over apical to basolateral side at 1 uM by UPLS-MS/MS analysis. The data set is classed as ADME, cell-based.
The nature of data set [3]: Inhibition of mTORC2 in human A2058 cells assessed as reduction in PKB phosphorylation at S473 residue incubated for 1 hr by Western blot analysis. Type of data set: cell-based. The conditions noted are these: A2058, 1 h. The procedure, abridged:
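A2058 melanoma cells were used. mTORC1 activity was read as phospho-S6 ribosomal protein (Ser235/236), and mTORC2 activity as phospho-PKB/Akt (Ser473). IC50 came from a 7-point 1:2 serial dilution, with each concentration measured in triplicate. Data are reported as mean ± SD.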
On the technique in general: In western blotting, separated proteins are transferred to a membrane and probed.

The next data set deals with mTORC1 (Homo sapiens, UniProt P42345). The data set can be described thus: Inhibition of mTORC1 in human A2058 cells assessed as reduction in S6 ribosomal protein phosphorylation at Ser235/236 residues incubated for 1 hr by Western blot analysis. The data set is classed as cell-based. The procedure, abridged:
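A2058 melanoma cells; phospho-S6 (Ser235/236) used as the mTORC1 readout. IC50 from a 7-point 1:2 serial dilution, each concentration in triplicate. Reported as mean ± SD.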

The target in data set [4] is Phosphatidylinositol 4,5-bisphosphate 3-kinase catalytic subunit alpha isoform (Homo sapiens, UniProt P42336). In words: Inhibition of alexa fluor 647-labeled kinase tracer 314 binding to recombinant N-terminal His6-tagged p110alpha (unknown origin) by TR-FRET assay. The procedure, abridged: (§1)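 LanthaScreen TR-FRET displacement of tracer from the ATP-binding site of recombinant kinase. 10-point 1:4 serial dilution with each concentration in duplicate. IC50 converted to Ki using a factor of 2.05 for mTOR and 9.84 for p110α. Reported as mean ± SD.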
A general note: In TR-FRET formats the signal depends on donor and acceptor labels being close together.

For data set [5], the target named is Serine/threonine-protein kinase mTOR (Homo sapiens, UniProt P42345). In words: Inhibition of alexa fluor 647-labeled kinase tracer 314 binding to recombinant N-terminal GST-fused mTOR (1360 to 2549 residues) (unknown origin) by TR-FRET assay. The gist of the method: as §1
The next data set addresses T2, CYP1A1 (Homo sapiens, UniProt P04798).
T2 sequence (P04798 whole entry): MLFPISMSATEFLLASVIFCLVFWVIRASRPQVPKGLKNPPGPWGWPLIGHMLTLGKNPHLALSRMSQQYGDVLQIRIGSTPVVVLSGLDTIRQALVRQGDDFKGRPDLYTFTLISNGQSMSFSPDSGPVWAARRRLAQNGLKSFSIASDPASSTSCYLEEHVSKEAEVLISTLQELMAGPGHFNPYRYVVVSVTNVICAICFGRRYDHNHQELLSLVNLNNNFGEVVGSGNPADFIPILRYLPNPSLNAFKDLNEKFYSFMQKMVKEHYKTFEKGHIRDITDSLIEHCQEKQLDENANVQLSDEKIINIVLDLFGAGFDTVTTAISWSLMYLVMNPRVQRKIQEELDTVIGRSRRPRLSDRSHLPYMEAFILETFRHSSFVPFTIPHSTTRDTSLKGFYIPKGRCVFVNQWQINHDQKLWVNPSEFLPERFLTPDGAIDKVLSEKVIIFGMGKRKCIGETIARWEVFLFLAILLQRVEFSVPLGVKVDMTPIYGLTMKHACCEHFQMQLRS
The data set can be described thus: Stability of compound assessed as recombinant human CYP1A1 expressed in baculovirus infected insect cells mediated compound metabolism by measuring parent compound remaining at 1 uM preincubated with NADP+ regenerating system for 10 mins followed by enzyme addition and measured after 60 mins by LC-MS analysis. Type of data set: ADME. The conditions noted are these: time 70 min, read-out: Stabilty. The procedure, abridged:
(§2)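 Individual human recombinant CYP isoenzymes; percentage of parent compound remaining after 60 min incubation.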

For the next data set, the target named is T3, CYP1A2 (Homo sapiens, UniProt P05177).
T3 sequence (P05177 whole entry): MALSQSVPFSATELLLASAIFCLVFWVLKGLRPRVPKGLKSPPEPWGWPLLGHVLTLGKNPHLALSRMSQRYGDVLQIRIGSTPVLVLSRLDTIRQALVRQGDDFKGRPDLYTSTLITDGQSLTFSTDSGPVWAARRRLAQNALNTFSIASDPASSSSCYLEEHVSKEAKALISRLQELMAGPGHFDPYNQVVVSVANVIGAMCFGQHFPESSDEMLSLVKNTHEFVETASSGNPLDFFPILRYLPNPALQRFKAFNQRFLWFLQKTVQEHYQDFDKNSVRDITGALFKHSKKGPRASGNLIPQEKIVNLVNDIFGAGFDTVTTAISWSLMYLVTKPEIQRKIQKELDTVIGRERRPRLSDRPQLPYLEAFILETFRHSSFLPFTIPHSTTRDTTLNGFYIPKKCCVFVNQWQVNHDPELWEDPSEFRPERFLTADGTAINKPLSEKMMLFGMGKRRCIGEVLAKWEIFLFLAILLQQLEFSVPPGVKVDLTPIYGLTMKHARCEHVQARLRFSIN
The data set can be described thus: Stability of compound assessed as recombinant human CYP1A2 expressed in baculovirus infected insect cells mediated compound metabolism by measuring parent compound remaining at 1 uM preincubated with NADP+ regenerating system for 10 mins followed by enzyme addition and measured after 60 mins by LC-MS analysis. Type of data set: ADME. The conditions noted are these: time 70 min, read-out: Stabilty. The gist of the method:
as §2

Sequence of Phosphatidylinositol 4,5-bisphosphate 3-kinase catalytic subunit alpha isoform (P42336 whole entry, canonical isoform): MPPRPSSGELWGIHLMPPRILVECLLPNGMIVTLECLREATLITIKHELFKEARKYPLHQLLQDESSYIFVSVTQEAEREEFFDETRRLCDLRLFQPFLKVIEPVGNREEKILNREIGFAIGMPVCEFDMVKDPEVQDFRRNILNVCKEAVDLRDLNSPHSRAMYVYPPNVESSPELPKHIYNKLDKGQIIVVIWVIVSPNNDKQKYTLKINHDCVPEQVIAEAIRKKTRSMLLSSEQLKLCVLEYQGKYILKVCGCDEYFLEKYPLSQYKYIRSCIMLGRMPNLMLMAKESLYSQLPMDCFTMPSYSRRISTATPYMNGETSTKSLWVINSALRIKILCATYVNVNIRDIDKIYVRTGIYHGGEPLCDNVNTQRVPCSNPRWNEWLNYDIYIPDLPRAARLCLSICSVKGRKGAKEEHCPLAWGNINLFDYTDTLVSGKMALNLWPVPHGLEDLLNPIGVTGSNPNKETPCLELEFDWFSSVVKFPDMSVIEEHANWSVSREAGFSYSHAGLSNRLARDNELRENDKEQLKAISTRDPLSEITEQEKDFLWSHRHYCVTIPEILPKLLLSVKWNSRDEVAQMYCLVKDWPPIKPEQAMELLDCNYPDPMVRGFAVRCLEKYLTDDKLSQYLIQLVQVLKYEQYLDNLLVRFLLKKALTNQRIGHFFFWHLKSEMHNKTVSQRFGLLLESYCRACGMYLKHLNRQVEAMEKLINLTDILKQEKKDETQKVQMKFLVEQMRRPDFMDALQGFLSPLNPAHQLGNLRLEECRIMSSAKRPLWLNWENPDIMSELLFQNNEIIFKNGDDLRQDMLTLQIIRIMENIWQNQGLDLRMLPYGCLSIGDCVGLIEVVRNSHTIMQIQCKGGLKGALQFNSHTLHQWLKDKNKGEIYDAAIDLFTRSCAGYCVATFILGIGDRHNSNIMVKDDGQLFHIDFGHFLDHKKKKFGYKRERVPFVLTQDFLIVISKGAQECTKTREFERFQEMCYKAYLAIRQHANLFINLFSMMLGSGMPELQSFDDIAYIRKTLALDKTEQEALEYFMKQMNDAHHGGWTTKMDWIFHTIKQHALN
T1 sequence (P08183 whole entry): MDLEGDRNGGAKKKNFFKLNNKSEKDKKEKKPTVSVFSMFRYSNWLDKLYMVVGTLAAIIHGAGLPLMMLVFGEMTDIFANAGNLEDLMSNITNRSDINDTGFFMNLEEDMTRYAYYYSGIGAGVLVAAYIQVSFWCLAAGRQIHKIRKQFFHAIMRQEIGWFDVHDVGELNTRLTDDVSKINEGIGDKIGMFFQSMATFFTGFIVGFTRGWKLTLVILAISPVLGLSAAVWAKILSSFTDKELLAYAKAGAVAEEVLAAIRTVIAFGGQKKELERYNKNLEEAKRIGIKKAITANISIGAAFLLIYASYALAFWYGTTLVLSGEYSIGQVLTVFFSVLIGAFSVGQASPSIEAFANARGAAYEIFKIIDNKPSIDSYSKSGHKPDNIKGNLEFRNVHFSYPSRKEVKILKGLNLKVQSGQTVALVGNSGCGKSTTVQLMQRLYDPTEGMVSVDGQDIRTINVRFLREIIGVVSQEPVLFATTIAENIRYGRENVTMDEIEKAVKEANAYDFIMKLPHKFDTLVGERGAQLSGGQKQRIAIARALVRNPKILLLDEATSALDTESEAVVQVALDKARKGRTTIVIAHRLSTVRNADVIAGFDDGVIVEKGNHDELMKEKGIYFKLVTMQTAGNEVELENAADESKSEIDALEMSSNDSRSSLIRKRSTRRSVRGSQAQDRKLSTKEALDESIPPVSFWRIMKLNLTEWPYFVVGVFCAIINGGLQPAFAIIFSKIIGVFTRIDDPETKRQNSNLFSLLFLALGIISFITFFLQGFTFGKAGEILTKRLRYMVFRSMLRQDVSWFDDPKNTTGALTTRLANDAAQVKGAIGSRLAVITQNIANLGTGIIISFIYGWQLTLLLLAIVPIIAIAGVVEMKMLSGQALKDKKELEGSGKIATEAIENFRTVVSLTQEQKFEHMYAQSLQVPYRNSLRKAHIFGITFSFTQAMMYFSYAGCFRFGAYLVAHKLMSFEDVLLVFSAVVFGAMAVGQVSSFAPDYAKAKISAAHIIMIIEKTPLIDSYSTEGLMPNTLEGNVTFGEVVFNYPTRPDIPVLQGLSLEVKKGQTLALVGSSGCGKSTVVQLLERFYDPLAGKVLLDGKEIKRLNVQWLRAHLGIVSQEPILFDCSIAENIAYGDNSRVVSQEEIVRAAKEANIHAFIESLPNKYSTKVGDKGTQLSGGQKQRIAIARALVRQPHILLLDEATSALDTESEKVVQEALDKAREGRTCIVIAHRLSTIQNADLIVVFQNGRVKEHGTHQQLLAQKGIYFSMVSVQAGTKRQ

For orientation: Papp A→B means the apparent permeability from the apical to the basolateral side of a cell layer. In general, efflux ratio refers to a quotient of directional permeabilities that is used to spot active efflux. `C[C@@H]1COCCN1c1nc(-c2cnc(N)cn2)nc2c1C[C@@H]1COCCN21`: the Papp A→B at 1 µM on MDR1 (P-gp, ABCB1) [1] was under 60 ×10⁻⁶ cm/s. Besides, the efflux ratio at 1 µM on MDR1 (P-gp, ABCB1) [2] is over 20.
The pIC50 is the negative decadic logarithm of the IC50, by convention in mol/L. Broadly, the pKi is the negative decadic logarithm of the Ki, by convention in mol/L. `C[C@@H]1COCCN1c1nc(-c2cnc(N)cc2C(F)F)nc2c1C[C@@H]1COCCN21`: the pIC50 is 6.60 in data set [3] and 7.17 at mTORC1. In addition, the pKi in data set [4] was 6.63; in data set [5] it was 7.92.
In the same order, the values of `C[C@@H]1COCCN1c1nc(-c2cnc(N)nc2C(F)(F)F)nc2c1C[C@@H]1COCCN21` are 6.35, 6.16, 7.26 and 6.60.
Regarding `C[C@@H]1COCCN1c1nc(-c2cnc(N)nc2C(F)F)nc2c1C[C@@H]1COCCN21`, on mTORC1, the pIC50 was 6.92. Besides, the values for the pKi in data set [4] and in data set [5] were 7.77 and 7.47, respectively.
Regarding `C[C@@H]1COCCN1c1nc(-c2nnc(N)s2)nc2c1C[C@@H]1COCCN21`, the pIC50 in data set [3] is 6.87; on mTORC1 it was 7.10. Besides, the negative logarithm of the Ki (pKi) in data set [4] is 5.81; in data set [5], 8.09. Further, the Papp A→B at 1 µM on MDR1 (P-gp, ABCB1) [1] was under 60 ×10⁻⁶ cm/s. Moreover, the efflux ratio at 1 µM at MDR1 (P-gp, ABCB1) [2] is over 20.
Take `C[C@@H]1COCCN1c1nc(-c2cnc(N)cc2C(F)(F)F)nc2c1C[C@@H]1COCCN21`: the negative logarithm of the IC50 (pIC50) in data set [3] is 5.96; at mTORC1, 6.11. The pKi in data set [4] was 6.57; in data set [5], 6.93.
The corresponding values for `C[C@@H]1COCCN1c1nc(-c2cnc(N)c(C(F)(F)F)c2)nc2c1C[C@@H]1COCCN21` are 6.26, 6.46, under 4.70 and 7.48.
On to `C[C@@H]1COCCN1c1nc(-c2cnc(N)s2)nc2c1C[C@@H]1COCCN21`, for which the remaining at 1 h, 1 µM at CYP1A1 was 48%; at CYP1A2, 87%. The pIC50 was 6.80 in data set [3] and 6.99 on mTORC1. The values for the pKi in data set [4] and in data set [5] were 5.60 and 7.82, respectively. Moreover, the Papp A→B at 1 µM on MDR1 (P-gp, ABCB1) [1] is under 60 ×10⁻⁶ cm/s. Also, the efflux ratio at 1 µM on MDR1 (P-gp, ABCB1) [2] is over 20.
On to `C[C@@H]1COCCN1c1nc(-c2ccc(N)nn2)nc2c1C[C@@H]1COCCN21`, for which the values for the pIC50 (in data set [3]; on mTORC1) were 6.79 and 7.08, respectively. Also, the pKi in data set [4] was 6.07; in data set [5], 7.96.
The corresponding values for `C[C@@H]1COCCN1c1nc(-c2nc(N)ns2)nc2c1C[C@@H]1COCCN21` are 6.29, 6.58, 6.09 and 7.24.
